According to ChEMBL document CHEMBL1641569, “Synthetic conjugates of genistein affecting proliferation and mitosis of cancer cells” (Bioorg Med Chem, 2011):
Calls of active or inactive are those of the source. No cut-off for these calls is given here.

Tests used:
HCT-116 [1] = experiment: Cytotoxicity against human HCT116 cells after 72 hrs by MTT assay; type: functional, cell-based; settings: HCT-116, 72 h
HCT-116 [2] = experiment: Inhibition of mitosis in human HCT116 cells assessed as appearance of bipolar spindle with large mass of lagging chromosomes at spindle poles at 10 uM after 24 hrs by immunofluorescence assay; type: functional; parameters: scale not given: the % may be the effect or the level left
Method in brief: (§1)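 Cells treated 24 h on chamber slides, fixed in ice-cold methanol, blocked with 1% goat serum, stained with mouse anti-β-tubulin (1:50) then FITC anti-mouse, DAPI counterstained; 100 mitotic cells per treatment scored at 100× oil for spindle type (normal bipolar, bipolar with lagging chromosomes, tri/multipolar, monopolar). Mean ± SD of two experiments.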

HT-29 = experiment: Cytotoxicity against human HT-29 cells after 72 hrs by SRB assay; type: functional, cell-based; settings: HT-29, 72 h
Method in brief: (§2)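 Cells plated at 2 × 10³ per well 24 h before continuous 72 h exposure to a concentration series; fixed with cold 50% TCA 1 h at 4 °C, stained with 0.4% sulforhodamine B in 1% acetic acid 30 min, bound dye extracted in 10 mM Tris base, OD 540 nm. Viability as % of DMSO control; IC50 = concentration reducing viability 50%; triplicates, ≥3 experiments.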

HCT-116 [3] = experiment: Inhibition of mitosis in human HCT116 cells assessed as appearance of monopolar spindle at 10 uM after 24 hrs by immunofluorescence assay; type: functional; parameters: scale not given: the % may be the effect or the level left; method in brief: as §1
DU-145 [4] = experiment: Cell cycle arrest in human DU145 cells assessed as accumulation at G2/M phase at 20 uM after 24 hrs by propidium iodide staining-based flow cytometry; type: functional
Method in brief: (§3)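 Subconfluent cultures exposed continuously to compound; floating and trypsinized adherent cells pooled, PBS-washed, fixed in ice-cold 70% ethanol 30 min, RNase (100 µg/mL) treated, stained with propidium iodide, DNA content measured by flow cytometry to give G1, S, G2/M, apoptotic (sub-G1) and polyploid fractions. Experiments repeated at least twice.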

LNCaP = experiment: Cytotoxicity against human LNCAP cells after 72 hrs by SRB assay; type: functional, cell-based; method in brief: as §2
HCT-116 [5] = experiment: Inhibition of mitosis in human HCT116 cells assessed as appearance of normal bipolar spindle at 10 uM after 24 hrs by immunofluorescence assay; type: functional; parameters: scale not given: the % may be the effect or the level left; method in brief: as §1
SK-BR-3 = experiment: Cytotoxicity against human SKBR3 cells after 72 hrs by SRB assay; type: functional, cell-based; settings: SK-BR-3, 72 h; method in brief: as §2
HCT-116 [6] = experiment: Inhibition of mitosis in human HCT116 cells assessed as appearance of normal bipolar spindle at 20 uM after 24 hrs by immunofluorescence assay; type: functional; parameters: scale not given: the % may be the effect or the level left; method in brief: as §1
A549 [7] = experiment: Cell cycle arrest in human A549 cells assessed as accumulation at G2/M phase at 20 uM after 24 hrs by propidium iodide staining-based flow cytometry; type: functional; method in brief: as §3
HCT-116 [8] = experiment: Cytotoxicity against human HCT116 cells harboring p53 protein after 72 hrs by MTT assay; type: functional, cell-based; settings: HCT-116, 72 h
Method in brief: (§4)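 Cells seeded at 2 × 10³ per well, 24 h later exposed continuously 72 h to varying concentrations; then 0.5 mg/mL MTT in phenol red-free DMEM 3 h at 37 °C, formazan dissolved in 2-propanol/HCl, OD 570 nm. Viability relative to DMSO vehicle; IC50 = concentration reducing viability by 50%; triplicate wells, at least three independent experiments, mean ± SD.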

HCT-116 [9] = experiment: Inhibition of mitosis in human HCT116 cells assessed as appearance of bipolar spindle with large mass of lagging chromosomes at spindle poles at 5 uM after 24 hrs by immunofluorescence assay; type: functional; parameters: scale not given: the % may be the effect or the level left; method in brief: as §1
HCT-116 [10] = experiment: Induction of apoptosis in human HCT116 cells assessed as appearance of tetraploid nucleus at 5 to 20 uM after 48 hrs by flow cytometry; type: functional, cell-based; method in brief: as §3
DU-145 [11] = experiment: Cytotoxicity against human DU145 cells after 72 hrs by MTT assay; type: functional, cell-based; settings: DU-145, 72 h; method in brief: as §4
HCT-116 [12] = experiment: Inhibition of mitosis in human HCT116 cells assessed as appearance of monopolar spindle at 20 uM after 24 hrs by immunofluorescence assay; type: functional; parameters: scale not given: the % may be the effect or the level left; method in brief: as §1
HCT-116 [13] = experiment: Inhibition of mitosis in human HCT116 cells assessed as appearance of bipolar spindle with large mass of lagging chromosomes at spindle poles at 20 uM after 24 hrs by immunofluorescence assay; type: functional; parameters: scale not given: the % may be the effect or the level left; method in brief: as §1
A549 [14] = experiment: Cytotoxicity against human A549 cells after 72 hrs by SRB assay; type: functional, cell-based; settings: A549, 72 h; method in brief: as §2
[15] = Inhibition of tubulin polymerization after 1 hr
Method in brief: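 Cell-free assay: >97% pure tubulin in G-PEM buffer (80 mM PIPES, 2 mM MgCl2, 0.5 mM EGTA, 1 mM GTP, pH 6.9) plus 5% glycerol, with vehicle, compound (10, 20, 50 µM) or 3 µM paclitaxel, in pre-warmed plate at 37 °C; absorbance at 340 nm read every minute for 1 h. Repeated twice.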

MCF7 = experiment: Cytotoxicity against human MCF7 cells after 72 hrs by SRB assay; type: functional, cell-based; settings: MCF7, 72 h; method in brief: as §2
HCT-116 [16] = experiment: Induction of senescence in human HCT116 cells assessed as beta galactosidase activity at 20 uM
HCT-116 [17] = experiment: Induction of apoptosis in human HCT116 cells assessed as appearance of hypodiploid nucleus at 20 uM after 72 hrs by TUNEL assay; type: functional, cell-based
Method in brief: (§5)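 Floating and trypsin-detached adherent cells pooled, cytospun, fixed and TUNEL-labelled; apoptotic index scored among 500 nuclei, three experiments. In parallel, DNA extracted (proteinase K/SDS overnight 56 °C, phenol/chloroform, RNase A) and run on 1.8% agarose/ethidium bromide gel in 0.5× TBE for laddering. Controls received 0.2% DMSO; 24, 48, 72 h treatments.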

HCT-116 [18] = experiment: Induction of apoptosis in human HCT116 cells harboring p53 protein assessed as effect on apoptotic index at 20 uM after 72 hrs by DNA laddering assay; type: functional; method in brief: as §5
LoVo = experiment: Cytotoxicity against human LoVo cells after 72 hrs by MTT assay; type: functional, cell-based; method in brief: as §4
HCT-116 [19] = experiment: Induction of apoptosis in human HCT116 cells assessed as effect on apoptotic index at 20 uM after 72 hrs by DNA laddering assay; type: functional; method in brief: as §5
HCT-116 [20] = experiment: Cytotoxicity against p53-deficient human HCT116 cells after 72 hrs by MTT assay; type: functional, cell-based; settings: HCT-116, 72 h; method in brief: as §4
T98G = experiment: Cytotoxicity against human T98G cells after 72 hrs by SRB assay; type: functional, cell-based; method in brief: as §2
AGS [21] = experiment: Cell cycle arrest in human AGS cells assessed as accumulation at G2/M phase at 20 uM after 24 hrs by propidium iodide staining-based flow cytometry; type: functional; method in brief: as §3
HCT-116 [22] = experiment: Inhibition of mitosis in human HCT116 cells assessed as appearance of tripolar and multipolar spindle at 5 uM after 24 hrs by immunofluorescence assay; type: functional; parameters: scale not given: the % may be the effect or the level left; method in brief: as §1
HCT-116 [23] = experiment: Inhibition of mitosis in human HCT116 cells assessed as mitotic index at 20 uM after 24 hrs by fluorescence assay; type: functional
Method in brief: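 Cells treated 24 h, collected as for cell cycle analysis, cytospun, fixed in cold methanol, stained with 3 µM DAPI; mitotic cells counted among 1000 cells under 40× objective. Mean ± SD from three independent experiments.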

HCT-116 [24] = experiment: Inhibition of mitosis in human HCT116 cells assessed as appearance of tripolar and multipolar spindle at 20 uM after 24 hrs by immunofluorescence assay; type: functional; parameters: scale not given: the % may be the effect or the level left; method in brief: as §1
HCT-116 [25] = experiment: Cell cycle arrest in human HCT116 cells assessed as accumulation at G2/M phase after 24 hrs by propidium iodide staining-based flow cytometry; type: functional; method in brief: as §3
AGS [26] = experiment: Cytotoxicity against human AGS cells after 72 hrs by MTT assay; type: functional, cell-based; method in brief: as §4
Caco-2 = experiment: Cytotoxicity against human Caco2 cells after 72 hrs by MTT assay; type: functional, cell-based; settings: Caco-2, 72 h; method in brief: as §4
HCT-116 [27] = experiment: Inhibition of mitosis in human HCT116 cells assessed as appearance of monopolar spindle at 5 uM after 24 hrs by immunofluorescence assay; type: functional; parameters: scale not given: the % may be the effect or the level left; method in brief: as §1
PC-3 = experiment: Cytotoxicity against human PC3 cells after 72 hrs by MTT assay; type: functional, cell-based; settings: PC-3, 72 h; method in brief: as §4
HCT-116 [28] = experiment: Induction of apoptosis in p53-deficient human HCT116 cells assessed as effect on apoptotic index at 20 uM after 72 hrs by DNA laddering assay; type: functional; method in brief: as §5
HCT-116 [29] = experiment: Induction of apoptosis in human HCT116 cells assessed as appearance of hypodiploid nucleus at 5 to 20 uM after 48 hrs by flow cytometry; type: functional, cell-based; method in brief: as §3
HCT-116 [30] = experiment: Inhibition of mitosis in human HCT116 cells assessed as appearance of tripolar and multipolar spindle at 10 uM after 24 hrs by immunofluorescence assay; type: functional; parameters: scale not given: the % may be the effect or the level left; method in brief: as §1
HCT-116 [31] = experiment: Inhibition of mitosis in human HCT116 cells assessed as appearance of normal bipolar spindle at 5 uM after 24 hrs by immunofluorescence assay; type: functional; parameters: scale not given: the % may be the effect or the level left; method in brief: as §1
[32] = Solubility of the compound at 20 uM

CC(=O)OC[C@H]1O[C@H](OCCCOc2cc(O)c3c(=O)c(-c4ccc(O)cc4)coc3c2)C=C[C@@H]1OC(C)=O
IC50 (HCT-116 [1]): 19.9 µM

CC(=O)O[C@@H]1C=C[C@H](OCCCOc2cc(O)c3c(=O)c(-c4ccc(O)cc4)coc3c2)O[C@H]1C
Activity (HCT-116 [2]): 38%
IC50 (HT-29): 36.1 µM
Activity (HCT-116 [3]): 3%
Activity (DU-145 [4]): 46.1%
IC50 (LNCaP): 18 µM
Activity (HCT-116 [5]): 44%
IC50 (SK-BR-3): 28 µM
Activity (HCT-116 [6]): 16%
Activity (A549 [7]): 31.6%
IC50 (HCT-116 [8]): 4.76 µM
Activity (HCT-116 [9]): 14%
Activity (HCT-116 [10]): Active
IC50 (DU-145 [11]): 14.5 µM
Activity (HCT-116 [12]): 2%
Activity (HCT-116 [13]): 40%
IC50 (A549 [14]): 14.7 µM
IC50 (HCT-116 [1]): 4.76 µM
inhibition [15]: Dose-dependent effect
IC50 (MCF7): 8.88 µM
Activity (HCT-116 [16]): 31%
Activity (HCT-116 [17]): Active
Activity (HCT-116 [18]): 12%
IC50 (LoVo): 9.85 µM
Activity (HCT-116 [19]): 12%
IC50 (HCT-116 [20]): 6.21 µM
IC50 (T98G): 16.7 µM
Activity (AGS [21]): 39.7%
Activity (HCT-116 [22]): 1%
Activity (HCT-116 [23]): 13.2
Activity (HCT-116 [24]): 42%
Activity (HCT-116 [25]): Dose-dependent effect
IC50 (AGS [26]): 3.05 µM
IC50 (Caco-2): 23.3 µM
Activity (HCT-116 [27]): 0%
IC50 (PC-3): 10.7 µM
Activity (HCT-116 [28]): 15%
Activity (HCT-116 [29]): Active
Activity (HCT-116 [30]): 15%
Activity (HCT-116 [31]): 85%

O=c1c(-c2ccc(O)cc2)coc2cc(O)cc(O)c12 [GENISTEIN]
IC50 (HT-29): 52.8 µM
IC50 (LNCaP): 30.7 µM
IC50 (SK-BR-3): 96.7 µM
IC50 (DU-145 [11]): 47.3 µM
IC50 (A549 [14]): 43.1 µM
IC50 (HCT-116 [1]): 34.9 µM
IC50 (MCF7): 62.7 µM
IC50 (LoVo): 15.9 µM
IC50 (T98G): 89.4 µM
Activity (HCT-116 [23]): 1.8
IC50 (AGS [26]): 41.7 µM
IC50 (Caco-2): > 100 µM
IC50 (PC-3): 65.2 µM

CC(=O)OC[C@H]1O[C@@H](O[C@H]2C=C[C@@H](OCCCCCOc3cc(O)c4c(=O)c(-c5ccc(O)cc5)coc4c3)O[C@@H]2COC(C)=O)[C@H](OC(C)=O)[C@@H](OC(C)=O)[C@H]1OC(C)=O
IC50 (HCT-116 [1]): > 20 µM

CC(=O)OC[C@H]1O[C@@H](O[C@H]2C=C[C@@H](OCCOc3cc(O)c4c(=O)c(-c5ccc(O)cc5)coc4c3)O[C@@H]2COC(C)=O)[C@H](OC(C)=O)[C@@H](OC(C)=O)[C@H]1OC(C)=O
IC50 (HCT-116 [1]): > 20 µM
solubility [32]: Insoluble

O=c1c(-c2ccc(O)cc2)coc2cc(OCCCO)cc(O)c12
IC50 (HCT-116 [1]): 23.9 µM
